CHO parental Ca: ATP-evoked calcium signal inhibitors, parental CHO, primary screen, counter-screen for OX1R antagonist project, cell-based, fluorescence, Fluo-8 calcium dye; parental CHO-K1, ATP-induced calcium, Fluo-8 fluorescence; inhibition, % at 5.6 µM; hit rate 0.63% among 330,000;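 active = inhibition above that plate's mean sample inhibition plus 3 SD, cut at about 26% in these data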
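Test system: untransfected parental CHO cell line. Compound: one dose, 5.6 µM nominal. Detection: intracellular calcium via Fluo-8 no-wash fluorescent dye. Measure: % inhibition. Benchmarks: ATP-challenged DMSO wells low, unchallenged DMSO wells high.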
OX1R antag-1: antagonists of human orexin 1 receptor (OX1R); Orexin/Hypocretin receptor type 1 (Homo sapiens), O43613; OX1R-expressing cells, FRET antagonist read-out; inhibition, % at 6.6 µM; hit rate 1.8% among 330,000; in the data active = inhibition mostly above about 38%, no sharp cut-off; inactive = mostly below about 40%
OX1R antag-2: OX1R (HCRTR1) antagonists, primary screen, fluorescence, CHO/OX1R cells, Fluo-8 calcium, orexin A; Orexin/Hypocretin receptor type 1 (Homo sapiens), O43613; Fluo-8 calcium fluorescence; inhibition, % at 5 µM; hit rate 0.43% among 330,000;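 active = inhibition above its plate's threshold, mean inhibition of all tested compounds on the plate plus 3 SD, cut at about 37% in these data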
PGE2 EP2 inh: human EP2 receptor antagonists, primary screen, TR-FRET cAMP, C6 glioma cells; Prostaglandin E2 receptor EP2 subtype (Homo sapiens), P43116; C6 glioma cells expressing human EP2; cells stimulated with saturating PGE2; inhibition, % at 25 µM; hit rate 0.52% among 260,000; AID 1422, 2008;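 active = percent inhibition above 40 after rounding to a whole number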;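 also: rat C6 glioma host cells with rolipram phosphodiesterase inhibitor present; the protocol text gives 20 µM as final concentration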
GPR7 antag: GPR7 receptor antagonists, primary screen, cell-based, fluorescence, single concentration; inhibition, % at 4.4 µM; Neuropeptides B/W receptor type 1 (Homo sapiens), P48145; GPR7-expressing cells, fluorescence antagonist assay; hit rate 1.1% among 290,000; in the data active = inhibition above about 16%, passing the limit was not always enough;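 also: cells stimulated with the agonist NPW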
Target sequence (P48145 whole entry, looked up): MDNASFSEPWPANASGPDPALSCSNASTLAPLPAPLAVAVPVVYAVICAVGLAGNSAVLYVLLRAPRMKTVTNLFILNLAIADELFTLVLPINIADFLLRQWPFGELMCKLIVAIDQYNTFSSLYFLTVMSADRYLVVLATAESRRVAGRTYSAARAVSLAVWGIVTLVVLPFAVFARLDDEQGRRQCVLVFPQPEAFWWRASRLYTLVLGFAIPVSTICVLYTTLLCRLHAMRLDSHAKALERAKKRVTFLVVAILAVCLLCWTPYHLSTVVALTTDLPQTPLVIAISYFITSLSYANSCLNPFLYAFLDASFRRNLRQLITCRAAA
EP2 modulator: EP2 receptor modulators, cAMP readout, primary screen, cell-based, HTRF cAMP, PGE2 stimulation. induction, % at 25 µM. EP2-expressing cells, cAMP HTRF FRET, PGE2 co-stimulation. Prostaglandin E2 receptor EP2 subtype (Homo sapiens), P43116. hit rate 0.83% among 260,000. AID 940, 2007;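 active = compounds whose cAMP rise, as percent of the full-agonist control response, exceeds 60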;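 also: rat C6 glioma line stably carrying human EP2 under a CMV promoter; the protocol text gives 20 µM as final concentration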
OX1R Ca confirm: OX1R (HCRTR1) antagonists, confirmation, fluorescence, CHO/OX1R cells, Fluo-8 calcium, orexin A; shares compounds with OX1R antag-2; orexin A calcium Fluo-8 fluorescence; inhibition, % at 5 µM; hit rate 38% among 1,100; AID 492963, 2010; in the data active = inhibition above about 29%
CHO Ca counter: ATP-evoked calcium inhibition in parental CHO, counter-screen for OX1R antagonist project, cell-based, fluorescence, CHO-K1, triplicate; shares compounds with OX1R antag-2; ATP-induced calcium, Fluo-8 fluorescence; inhibition, % at 5.6 µM; hit rate 9.3% among 1,100; AID 492965, 2010;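 active = inhibition above a per-plate limit, the mean inhibition of that plate's test compounds plus 3 SD, cut at about 25% in these data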
Large screens that a line does not name were inactive (follow-up assays come after a bar, where shown). Sampled rows, rich in hits. Any-hit rate of the full collection: about 3.7%.

COC1=C(c2ccccc2)C(=O)c2ccccc2C1=O	none
O=C(Cn1c(-c2ccccc2)noc1=O)Nc1ccc(S(=O)(=O)N2CCOCC2)cc1	none
COC(=O)c1ccc(OC(=O)c2cccnc2)cc1	none
COC(=O)CSc1nnc(-c2ccc(S(=O)(=O)NCc3ccccc3Cl)cc2)o1	none | OX1R Ca confirm 33 | CHO Ca counter inactive
COc1cccc(CN(C)CC(=O)NCc2ccc(C)cc2)c1	none (no result: PGE2 EP2 inh, EP2 modulator)
COC(=O)[C@@]1(Cc2ccc(OC)cc2)[C@@H]2C(=CC(=O)[C@H]2CC(=O)C(=O)N(C)C)CN1C(=O)c1ccccc1	none
CCc1nnc2n1N=C(c1ccc(OC)cc1)CS2	none
CCc1cc2c(COC(=O)c3cc(S(=O)(=O)N4CCOCC4)ccc3F)cc(=O)oc2cc1O	none (no result: PGE2 EP2 inh, GPR7 antag, EP2 modulator) | OX1R Ca confirm inactive | CHO Ca counter inactive
CSc1ncccc1C(=O)N(C)CC(=O)Nc1ccc(Cl)c(C(F)(F)F)c1	none (no result: PGE2 EP2 inh, EP2 modulator)
COc1cccc(NC(=O)CN(c2ccccc2OC)S(=O)(=O)c2cccs2)c1	none (no result: PGE2 EP2 inh, GPR7 antag, EP2 modulator) | OX1R Ca confirm inactive | CHO Ca counter inactive
Cc1cc(C)c(NC(=O)CN(C)CC(=O)Nc2cccc(S(=O)(=O)N(C)c3ccccc3)c2)c(C)c1	OX1R antag-2 37.0 (no result: PGE2 EP2 inh, GPR7 antag, EP2 modulator) | OX1R Ca confirm inactive | CHO Ca counter inactive
O=C(O)c1cccc(NC(=O)c2cn(-c3ccccc3)nc2-c2cccc(Br)c2)c1	none (no result: PGE2 EP2 inh, EP2 modulator) | OX1R Ca confirm inactive | CHO Ca counter 33
Nc1ccc(N2CCCCC2)c(S(=O)(=O)Nc2ccccc2Cl)c1	none
CCOC(=O)Cn1cc(C(=O)OC)c2ccccc21	none
O=C(CN1CCC(n2nnc3cc(F)ccc32)CC1)Nc1ccc(Oc2ccccc2)cc1	none (no result: CHO parental Ca, OX1R antag-1, OX1R antag-2, GPR7 antag)
CC(C)CNC(=O)c1ccc(Cl)c(NC(=O)COc2ccccc2)c1	none
CCCn1c(N)c(C(=O)CSc2nc3ccccc3s2)c(=O)[nH]c1=O	OX1R antag-2 45 | OX1R Ca confirm inactive | CHO Ca counter inactive
Cc1ccnc(NS(=O)(=O)c2cc([N+](=O)[O-])ccc2C)c1	none | OX1R Ca confirm inactive | CHO Ca counter inactive
CCOC(=O)c1cc2occc2n1Cc1c(F)cccc1Cl	none
O=C1Nc2ccc(S(=O)(=O)NCCC3=CCCCC3)c3cccc1c23	none | OX1R Ca confirm inactive | CHO Ca counter inactive
Cc1nc2ccccc2c2oc(C(=O)N3CCCC(C)C3)cc12 (stereo unspecified)	none (no result: PGE2 EP2 inh, EP2 modulator)
Cc1ccc2c3c([nH]c2c1C)CCN(C(=O)CCn1nc(C)c(C)c1C)C3	none (no result: CHO parental Ca, OX1R antag-1, OX1R antag-2, GPR7 antag)
CC(=O)C1=C(C)OC(N)=C(C#N)C1c1cc([N+](=O)[O-])ccc1Cl (stereo unspecified)	none
C=CCSc1nnc(-c2cc3c(s2)-c2ccccc2CC3)o1	none | OX1R Ca confirm inactive | CHO Ca counter inactive
Cc1cc(Nc2ccc(N(C)C)cc2)n2ncnc2n1	none (no result: PGE2 EP2 inh, EP2 modulator)
Cc1cccc(N)c1-c1c(C)cccc1N	none
Cc1cc(C)nc(/N=C(\N)Nc2ccc(F)c([N+](=O)[O-])c2)n1	none | OX1R Ca confirm 40 | CHO Ca counter inactive

Screening results (PubChem)
